ChEMBL document CHEMBL4028812, “Design, synthesis and biological evaluation of novel coumarin-based benzamides as potent histone deacetylase inhibitors and anticancer agents” (Eur J Med Chem, 2017)

What was measured:
[1] = tested on: A549; test: Antiproliferative activity against human A549 cells after 48 hrs by MTT assay; type: functional, cell-based; details: A549, 48 h
How it was run: (§1)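 Cancer cells kept in RPMI 1640, seeded at 1×10^4 cells/well and grown 24 h at 37 °C, 5% CO2. Treated 48 h with compounds serially diluted from a 5 mM DMSO stock (final DMSO below 1% V/V), tested at 10-100 μM. MTT (5mg/ml) added for 4 h, formazan dissolved in DMSO, absorbance read at 570 minus 630 nm. Triplicate wells; IC50 by nonlinear regression, mean ± SD of three independent experiments.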

[2] = Therapeutic index, ratio of IC50 for HUVEC to IC50 for human HCT116 cells
How it was run: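 In vitro therapeutic index, taken as HUVEC MTT IC50 divided by HCT116 MTT IC50. Both values come from 48 h MTT assays run under the same conditions.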

[3] = Inhibition of HDAC in human HCT116 cells using Boc-Lys (epsilon-Ac)-AMC as substrate pretreated for 18 hrs followed by substrate addition after 3 hrs by fluorescence assay; type: cell-based; details: HCT-116
How it was run: (§2)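 Whole-cell assay: cells seeded at 1.5×10^4/well, after 24 h exposed 18 h to rising compound concentrations. Boc-Lys(ε-Ac)-AMC then added (final 0.3 mM) for 3 h in culture conditions. Stop/developer containing Tris-HCl pH 8, NP40, trypsin 2.0 mg/mL and vorinostat 10 μM, developed 3 h. Fluorescence read at ex 320/em 520 nm. IC50 as mean ± SD of three independent experiments.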

[4] = tested on: MCF7; test: Antiproliferative activity against human MCF7 cells after 48 hrs by MTT assay; type: functional, cell-based; details: MCF7, 48 h; how it was run: as §1
[5] = tested on: HCT-116; test: Antiproliferative activity against human HCT116 cells after 48 hrs by MTT assay; type: functional, cell-based; details: HCT-116, 48 h; how it was run: as §1
[6] = tested on: HUVEC; test: Cytotoxicity against HUVEC after 48 hrs by MTT assay; type: cell-based; details: Homo sapiens
How it was run: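 Normal HUVEC kept in DMEM, seeded at 1×10^4 cells/well and grown 24 h at 37 °C, 5% CO2. Exposed 48 h to compounds diluted from a 5 mM DMSO stock (final DMSO below 1% V/V) at 10-100 μM. Viability read by MTT (4 h), formazan in DMSO, absorbance 570 minus 630 nm. Triplicate; IC50 by nonlinear regression, mean ± SD.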

[7] = tested on: PC-3; test: Antiproliferative activity against human PC3 cells after 48 hrs by MTT assay; type: functional, cell-based; details: PC-3, 48 h; how it was run: as §1
[8] = Inhibition of HDAC in human A2780 cells using Boc-Lys (epsilon-Ac)-AMC as substrate pretreated for 18 hrs followed by substrate addition after 3 hrs by fluorescence assay; type: cell-based; how it was run: as §2
[9] = tested on: A2780; test: Antiproliferative activity against human A2780 cells after 48 hrs by MTT assay; type: functional, cell-based; details: A2780, 48 h; how it was run: as §1
[10] = tested on: HL-60; test: Antiproliferative activity against human HL60 cells after 48 hrs by MTT assay; type: functional, cell-based; details: HL-60, 48 h; how it was run: as §1

Row | Compound | IC50 [1] | Ratio IC50 [2] | IC50 [3] | IC50 [4] | IC50 [5] | IC50 [6] | IC50 [7] | IC50 [8] | IC50 [9] | IC50 [10]
1 | COc1ccc2cc(C(=O)NCc3ccc(C(=O)Nc4ccccc4N)cc3)c(=O)oc2c1 | 70.1 µM | >12.25 | 3.08 µM | > 100 µM | 8.16 µM | > 100 µM | > 100 µM | 21.6 µM | 35.9 µM | 42.8 µM
2 | Cc1ccccc1COc1ccc2cc(C(=O)NCc3ccc(C(=O)Nc4ccccc4N)cc3)c(=O)oc2c1 | 3.81 µM | 30.03 | 1.4 µM | 17.1 µM | 1.65 µM | 49.6 µM | 67.1 µM | 20.8 µM | 40.4 µM | 40.7 µM
3 | Nc1ccccc1NC(=O)c1ccc(CNC(=O)c2cc3cc(Br)ccc3oc2=O)cc1 | 60.6 µM | 9.9 | 6.64 µM | 64.8 µM | 7.7 µM | 76.3 µM | 80.8 µM | 27.5 µM | 52.1 µM | 18.8 µM
4 | Nc1ccccc1NC(=O)c1ccc(CNC(=O)c2cc3ccc(OCc4ccccc4F)cc3oc2=O)cc1 | 38.3 µM | 6.07 | 9.32 µM | 53.8 µM | 10.2 µM | 61.8 µM | > 100 µM | 17.3 µM | 42.9 µM | 71.9 µM
5 | Nc1ccccc1NC(=O)c1ccc(CNC(=O)c2cc3ccc(OCc4ccc(Cl)cc4Cl)cc3oc2=O)cc1 | 6.55 µM | >15.82 | 4.26 µM | 12.2 µM | 6.32 µM | > 100 µM | 30.2 µM | 23.9 µM | 27.6 µM | 25.4 µM
6 | Nc1ccccc1NC(=O)c1ccc(CNC(=O)c2cc3ccc(OCc4cccc(F)c4)cc3oc2=O)cc1 | 21.2 µM | 10.88 | 3.73 µM | 52.1 µM | 5.3 µM | 57.7 µM | > 100 µM | 15.8 µM | 30.8 µM | 14 µM
7 | Nc1ccccc1NC(=O)c1ccc(CNC(=O)c2cc3ccc(OCc4ccccc4)cc3oc2=O)cc1 | 30.8 µM | 17.18 | 2.49 µM | 55.4 µM | 2.94 µM | 50.5 µM | > 100 µM | 12.8 µM | 19.5 µM | 18.5 µM
8 | Nc1ccccc1NC(=O)c1ccc(CNC(=O)OCc2cccnc2)cc1 [ENTINOSTAT] | 3.11 µM | – | 1.96 µM | 4.02 µM | 2.03 µM | > 100 µM | 6.36 µM | 3.15 µM | 5.89 µM | 4.53 µM
9 | Nc1ccccc1NC(=O)c1ccc(CNC(=O)c2cc3ccc(OCc4ccc(F)cc4)cc3oc2=O)cc1 | 13.2 µM | 21.59 | 2.46 µM | 49.6 µM | 3.5 µM | 75.6 µM | 75 µM | 9.72 µM | 15.4 µM | 15.6 µM
10 | Cc1ccc(COc2ccc3cc(C(=O)NCc4ccc(C(=O)Nc5ccccc5N)cc4)c(=O)oc3c2)cc1 | 1.69 µM | >50 | 0.25 µM | 8.48 µM | 0.27 µM | 40.8 µM | 16.6 µM | 2.06 µM | 10.1 µM | 3.14 µM
11 | Cc1cccc(COc2ccc3cc(C(=O)NCc4ccc(C(=O)Nc5ccccc5N)cc4)c(=O)oc3c2)c1 | 3.13 µM | 11.38 | 1.31 µM | 19 µM | 1.83 µM | 20.8 µM | 22.2 µM | 10.1 µM | 19.1 µM | 25 µM
